In experiment [1] the target is cGMP-dependent 3',5'-cyclic phosphodiesterase (Homo sapiens, UniProt O00408). Briefly: Inhibition of Phosphodiesterase 2 from pig coronary artery. Format: tissue-based, Sus scrofa. The conditions noted are these: target entry is the homologue from another species; read-out: I50. The method in brief: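 Pooled peak II was the enzyme source, taken from DEAE-cellulose fractionation of soluble porcine coronary media plus intima homogenate (20 mM Tris-HCl pH 7.5, 2 mM Mg(OAc)2, 1 mM DTT). Hydrolysis of 1 μM cAMP ran at 30 °C for 30 min, with enzyme dilution set for 10-20% hydrolysis. Analogues were tested at 1-100 μM in 3% final Me2SO. I50 was the concentration giving 50% inhibition.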
Chain of cGMP-dependent 3',5'-cyclic phosphodiesterase (O00408 whole entry): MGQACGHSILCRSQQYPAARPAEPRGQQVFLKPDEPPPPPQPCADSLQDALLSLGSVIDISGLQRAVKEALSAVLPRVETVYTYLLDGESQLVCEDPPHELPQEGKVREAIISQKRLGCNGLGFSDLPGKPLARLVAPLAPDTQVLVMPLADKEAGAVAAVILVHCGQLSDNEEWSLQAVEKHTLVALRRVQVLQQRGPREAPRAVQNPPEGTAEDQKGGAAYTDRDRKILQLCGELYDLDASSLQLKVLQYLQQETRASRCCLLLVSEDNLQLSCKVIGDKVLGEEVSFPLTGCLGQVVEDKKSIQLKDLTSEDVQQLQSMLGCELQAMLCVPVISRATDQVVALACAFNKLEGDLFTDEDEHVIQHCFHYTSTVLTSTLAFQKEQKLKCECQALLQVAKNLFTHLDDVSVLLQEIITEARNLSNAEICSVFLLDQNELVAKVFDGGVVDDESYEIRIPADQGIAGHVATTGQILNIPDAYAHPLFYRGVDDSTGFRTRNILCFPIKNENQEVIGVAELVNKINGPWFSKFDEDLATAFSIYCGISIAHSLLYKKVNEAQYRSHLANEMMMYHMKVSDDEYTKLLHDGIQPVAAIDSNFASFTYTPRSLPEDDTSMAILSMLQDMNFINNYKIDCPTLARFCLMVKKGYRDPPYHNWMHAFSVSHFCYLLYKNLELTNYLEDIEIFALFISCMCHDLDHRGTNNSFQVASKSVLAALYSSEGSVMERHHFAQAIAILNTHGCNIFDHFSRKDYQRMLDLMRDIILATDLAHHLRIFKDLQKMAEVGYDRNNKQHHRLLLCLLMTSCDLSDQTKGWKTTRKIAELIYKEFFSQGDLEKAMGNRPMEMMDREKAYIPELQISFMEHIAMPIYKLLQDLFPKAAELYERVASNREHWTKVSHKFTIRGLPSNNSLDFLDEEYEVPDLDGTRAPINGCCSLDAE

A further experiment concerns the target Phosphodiesterase 1 (Homo sapiens, UniProt P54750+Q01064+Q14123). Briefly: Inhibition of Calmodulin Sensitive Phosphodiesterase 1 from pig coronary artery. It counts as tissue-based, Sus scrofa. The conditions noted are these: target entry is the homologue from another species. The gist of the method:
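Media plus intima of porcine coronary artery homogenized in 20 mM Tris-HCl pH 7.5, 2 mM Mg(OAc)2, 1 mM DTT. The soluble fraction was resolved on DEAE-cellulose and peak I was pooled. Assay used 1 μM cGMP with calcium + calmodulin, 30 °C for 30 min, at 10-20% hydrolysis. Analogues were tested at 1-100 μM with 3% final Me2SO. I50 was taken as the concentration giving 50% inhibition of hydrolysis.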

The values below come from ChEMBL document CHEMBL1123546, “Inhibition of cyclic nucleotide phosphodiesterases from pig coronary artery by benzo-separated analogues of 3-isobutyl-1-methylxanthine” (J Med Chem, 1986).

As for `CC(C)CCn1c(=O)c2c3nc[nH]c3ccc2n(CC(C)C)c1=O`, in experiment [1], the IC50 turned out to be 19 µM. For the same compound, on Phosphodiesterase 1, the I50 is over 25 µM.

Turning to `CC(C)Cn1c(=O)n(C)c(=O)c2c1ncn2Cc1ccccc1`, the IC50 in experiment [1] amounted to 108 µM. This compound came in with an I50 on Phosphodiesterase 1 of 4.4 µM.

As to `CC(C)Cn1c(=O)n(C)c(=O)c2c3ncn(Cc4ccccc4)c3ccc21`, the IC50 in experiment [1] was determined as 13 µM. This compound also gave an I50 at Phosphodiesterase 1 of 20 µM.

For the compound `Cc1nc2cc3c(cc2[nH]1)c(=O)n(C)c(=O)n3CC(C)C`, the IC50 in experiment [1] was over 50 µM. This compound also showed an I50 at Phosphodiesterase 1 of 36 µM.

With `CC(C)Cn1c(=O)n(C)c(=O)c2[nH]c(C(C)(C)C)nc21`, the IC50 in experiment [1] came out at 58 µM. In addition, the I50 on Phosphodiesterase 1 turned out to be 1.8 µM.

For `CC(C)Cn1c(=O)n(C)c(=O)c2c3nc[nH]c3ccc21`, the IC50 in experiment [1] was 18 µM. The compound further had an I50 at Phosphodiesterase 1 of 8.4 µM.

`CC(C)Cn1c(=O)n(C)c(=O)c2cc3c(cc21)ncn3Cc1ccccc1`: the IC50 in experiment [1] came to 14 µM. In addition, the I50 on Phosphodiesterase 1 stood at 1.2 µM.

On to `CC(C)Cn1c(=O)n(C)c(=O)c2nc[nH]c21` [ISOBUTYLMETHYLXANTHINE], for which the IC50 in experiment [1] came to 15 µM. At Phosphodiesterase 1, this compound gave an I50 of 6.3 µM.

As to `Cc1nc2c([nH]1)c(=O)n(C)c(=O)n2CC(C)C`, in experiment [1], the IC50 is 68 µM. In addition, the I50 on Phosphodiesterase 1 amounted to 1.9 µM.

On to `CC(C)Cn1c(=O)n(C)c(=O)c2c3c(ccc21)ncn3Cc1ccccc1`, for which the IC50 in experiment [1] was found to be 14 µM. Also, the I50 at Phosphodiesterase 1 was 19 µM.

Take `CC(C)CCn1c(=O)c2nc[nH]c2n(CC(C)C)c1=O`: in experiment [1], the IC50 amounted to 17 µM. The compound further registered an I50 at Phosphodiesterase 1 of 86 µM.

On to `CC(C)Cn1c(=O)n(C)c(=O)c2cc3ncn(Cc4ccccc4)c3cc21`, for which the IC50 in experiment [1] came out at 27 µM. This compound also showed an I50 on Phosphodiesterase 1 of 4.9 µM.

Take `CC(C)Cn1c(=O)n(C)c(=O)c2cc3[nH]c(C(C)(C)C)nc3cc21`: the IC50 in experiment [1] is over 50 µM. The I50 on Phosphodiesterase 1 was determined as 41 µM.

As for `COCc1nc2cc3c(=O)n(C)c(=O)n(CC(C)C)c3cc2[nH]1`, in experiment [1], the IC50 was over 50 µM. Moreover, the I50 on Phosphodiesterase 1 is 36 µM.

On to `COCc1nc2c([nH]1)c(=O)n(C)c(=O)n2CC(C)C`, for which, in experiment [1], the IC50 was found to be 212 µM. At Phosphodiesterase 1, the I50 turned out to be 5.2 µM.

`CC(C)Cn1c(=O)n(C)c(=O)c2c3nc(C(C)(C)C)[nH]c3ccc21`: the IC50 in experiment [1] is 44 µM. This compound also returned an I50 at Phosphodiesterase 1 of over 50 µM.

Turning to `CC(C)CCn1c(=O)c2cc3nc[nH]c3cc2n(CC(C)C)c1=O`, the IC50 in experiment [1] was 20 µM. This compound also showed an I50 at Phosphodiesterase 1 of over 25 µM.

Regarding `COCc1nc2c(ccc3c2c(=O)n(C)c(=O)n3CC(C)C)[nH]1`, in experiment [1], the IC50 came to 66 µM. At Phosphodiesterase 1, this compound had an I50 of 54 µM.

As to `CC(C)Cn1c(=O)n(C)c(=O)c2cc3[nH]cnc3cc21`, the IC50 in experiment [1] is 89 µM. The compound also displayed an I50 at Phosphodiesterase 1 of 40 µM.

Turning to `Cc1nc2c(ccc3c2c(=O)n(C)c(=O)n3CC(C)C)[nH]1`, in experiment [1], the IC50 was over 25 µM. At Phosphodiesterase 1, this compound yielded an I50 of 15 µM.
